ChEMBL document CHEMBL1212768, “Screening and quantification of the expression of antibiotic resistance genes in Acinetobacter baumannii with a microarray” (2010)
In brackets after ≈: the same amount, converted by molar mass.

What was measured:
Format in all cases: functional
Acinetobacter baumannii [1] = assay: Antibacterial activity against Acinetobacter baumannii CIP70-10 by antimicrobial susceptibility assay
How it was run: (§1)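 MICs measured by Etest on Mueller-Hinton agar. Disk diffusion on the same medium was used for susceptibility screening. Strains were grown at 37°C in brain heart infusion broth or agar. Mutants were picked from antibiotic gradient plates, taking colonies growing above the normal MIC. Those resistant to several drug classes by diffusion were kept.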

Acinetobacter baumannii [2] = assay: Antibacterial activity against multidrug-resistant Acinetobacter baumannii BM4675 by antimicrobial susceptibility assay; how it was run: as §1
Acinetobacter baumannii [3] = assay: Antibacterial activity against multidrug-resistant Acinetobacter baumannii BM4665 by antimicrobial susceptibility assay; how it was run: as §1
Acinetobacter baumannii [4] = assay: Antibacterial activity against multidrug-resistant Acinetobacter baumannii BM4666 by antimicrobial susceptibility assay; how it was run: as §1
Acinetobacter baumannii [5] = assay: Antibacterial activity against Acinetobacter baumannii BM4454 by antimicrobial susceptibility assay; how it was run: as §1
Acinetobacter baumannii [6] = assay: Antibacterial activity against multidrug-resistant Acinetobacter baumannii BM4668 by antimicrobial susceptibility assay; how it was run: as §1
Acinetobacter baumannii [7] = assay: Antibacterial activity against multidrug-resistant Acinetobacter baumannii BM4676 by antimicrobial susceptibility assay; how it was run: as §1
Acinetobacter baumannii [8] = assay: Antibacterial activity against Acinetobacter baumannii BM4467 by antimicrobial susceptibility assay; how it was run: as §1
Acinetobacter baumannii [9] = assay: Antibacterial activity against multidrug-resistant Acinetobacter baumannii AYE by antimicrobial susceptibility assay; how it was run: as §1
Acinetobacter baumannii [10] = assay: Antibacterial activity against Acinetobacter baumannii BM4587 by antimicrobial susceptibility assay; how it was run: as §1

Compound | MIC (Acinetobacter baumannii [1]) [µg/mL] | MIC (Acinetobacter baumannii [2]) [µg/mL] | MIC (Acinetobacter baumannii [3]) [µg/mL] | MIC (Acinetobacter baumannii [4]) [µg/mL] | MIC (Acinetobacter baumannii [5]) [µg/mL] | MIC (Acinetobacter baumannii [6]) [µg/mL] | MIC (Acinetobacter baumannii [7]) [µg/mL] | MIC (Acinetobacter baumannii [8]) [µg/mL] | MIC (Acinetobacter baumannii [9]) [µg/mL] | MIC (Acinetobacter baumannii [10]) [µg/mL]
NCC[C@H](O)C(=O)N[C@@H]1C[C@H](N)[C@@H](O[C@H]2O[C@H](CN)[C@@H](O)[C@H](O)[C@H]2O)[C@H](O)[C@H]1O[C@H]1O[C@H](CO)[C@@H](O)[C@H](N)[C@H]1O [AMIKACIN] | 6 (≈ 10.2 µM) | 96 (≈ 164 µM) | 64 (≈ 109 µM) | 6 (≈ 10.2 µM) | 8 (≈ 13.7 µM) | 8 (≈ 13.7 µM) | > 256 | 4 (≈ 6.83 µM) | 96 (≈ 164 µM) | 4 (≈ 6.83 µM)
C[C@H]1[C@H](NC(=O)/C(=N\OC(C)(C)C(=O)O)c2csc(N)n2)C(=O)N1S(=O)(=O)O [AZTREONAM] | 48 (≈ 110 µM) | 32 (≈ 73.5 µM) | 6 (≈ 13.8 µM) | 32 (≈ 73.5 µM) | 16 (≈ 36.7 µM) | 48 (≈ 110 µM) | 32 (≈ 73.5 µM) | 32 (≈ 73.5 µM) | > 256 | 12 (≈ 27.6 µM)
CO/N=C(\C(=O)N[C@@H]1C(=O)N2C(C(=O)[O-])=C(C[N+]3(C)CCCC3)CS[C@H]12)c1csc(N)n1 [CEFEPIME] | 1.5 (≈ 3.12 µM) | 8 (≈ 16.6 µM) | 8 (≈ 16.6 µM) | 2 (≈ 4.16 µM) | 3 (≈ 6.24 µM) | 3 (≈ 6.24 µM) | 32 (≈ 66.6 µM) | 1.5 (≈ 3.12 µM) | > 256 | 0.75 (≈ 1.56 µM)
CO/N=C(\C(=O)N[C@@H]1C(=O)N2C(C(=O)O)=C(COC(C)=O)CS[C@H]12)c1csc(N)n1 [CEFOTAXIME] | 12 (≈ 26.3 µM) | > 256 | 4 (≈ 8.78 µM) | 6 (≈ 13.2 µM) | 4 (≈ 8.78 µM) | 8 (≈ 17.6 µM) | 32 (≈ 70.3 µM) | 4 (≈ 8.78 µM) | > 256 | 3 (≈ 6.59 µM)
CC(C)(O/N=C(\C(=O)N[C@@H]1C(=O)N2C(C(=O)[O-])=C(C[n+]3ccccc3)CS[C@H]12)c1csc(N)n1)C(=O)O [CEFTAZIDIME] | 6 (≈ 11 µM) | > 256 | 3 (≈ 5.49 µM) | 12 (≈ 22 µM) | 6 (≈ 11 µM) | 16 (≈ 29.3 µM) | > 256 | 8 (≈ 14.6 µM) | > 256 | 4 (≈ 7.32 µM)
O=C(N[C@H](CO)[C@H](O)c1ccc([N+](=O)[O-])cc1)C(Cl)Cl [CHLORAMPHENICOL] | 48 (≈ 149 µM) | > 256 | > 256 | > 256 | > 256 | > 256 | 128 (≈ 396 µM) | 96 (≈ 297 µM) | > 256 | 96 (≈ 297 µM)
O=C(O)c1cn(C2CC2)c2cc(N3CCNCC3)c(F)cc2c1=O [CIPROFLOXACIN] | 0.125 (≈ 0.377 µM) | > 32 | 0.5 (≈ 1.51 µM) | 0.38 (≈ 1.15 µM) | > 32 | 0.38 (≈ 1.15 µM) | 24 (≈ 72.4 µM) | 0.125 (≈ 0.377 µM) | > 32 | 0.094 (≈ 0.284 µM)
C[C@@H](O)[C@H]1C(=O)N2C(C(=O)O)=C(SCCNC=N)C[C@H]12 [IMIPENEM ANHYDROUS] | 0.25 (≈ 0.835 µM) | 2 (≈ 6.68 µM) | 0.5 (≈ 1.67 µM) | 0.19 (≈ 0.635 µM) | 0.25 (≈ 0.835 µM) | 0.25 (≈ 0.835 µM) | > 32 | 0.25 (≈ 0.835 µM) | 1 (≈ 3.34 µM) | 0.19 (≈ 0.635 µM)
CN(C)c1ccc(O)c2c1C[C@H]1C[C@H]3[C@H](N(C)C)C(O)=C(C(N)=O)C(=O)[C@@]3(O)C(O)=C1C2=O [MINOCYCLINE] | 0.047 (≈ 0.103 µM) | 8 (≈ 17.5 µM) | 0.125 (≈ 0.273 µM) | 0.19 (≈ 0.415 µM) | 0.75 (≈ 1.64 µM) | 0.125 (≈ 0.273 µM) | 1 (≈ 2.19 µM) | 0.064 (≈ 0.14 µM) | 0.5 (≈ 1.09 µM) | 0.064 (≈ 0.14 µM)
CCN[C@@H]1C[C@H](N)[C@@H](O[C@H]2OC(CN)=CC[C@H]2N)[C@H](O)[C@H]1O[C@H]1OC[C@](C)(O)[C@H](NC)[C@H]1O [NETILMICIN] | 2 (≈ 4.21 µM) | 32 (≈ 67.3 µM) | 64 (≈ 135 µM) | 1.5 (≈ 3.15 µM) | 16 (≈ 33.6 µM) | 2 (≈ 4.21 µM) | 12 (≈ 25.2 µM) | 2 (≈ 4.21 µM) | 48 (≈ 101 µM) | 1.5 (≈ 3.15 µM)
CCn1cc(C(=O)O)c(=O)c2cc(F)c(N3CCNCC3)cc21 [NORFLOXACIN] | 2 (≈ 6.26 µM) | > 256 | 12 (≈ 37.6 µM) | 4 (≈ 12.5 µM) | > 256 | 4 (≈ 12.5 µM) | 192 (≈ 601 µM) | 1.5 (≈ 4.7 µM) | > 256 | 1.5 (≈ 4.7 µM)
CO[C@H]1/C=C/O[C@@]2(C)Oc3c(C)c(O)c4c(O)c(c(/C=N/N5CCN(C)CC5)c(O)c4c3C2=O)NC(=O)/C(C)=C\C=C\[C@H](C)[C@H](O)[C@@H](C)[C@@H](O)[C@@H](C)[C@H](OC(C)=O)[C@@H]1C [RIFAMPIN] | 4 (≈ 4.86 µM) | > 32 | 1.5 (≈ 1.82 µM) | 3 (≈ 3.65 µM) | 2 (≈ 2.43 µM) | 3 (≈ 3.65 µM) | 2 (≈ 2.43 µM) | 2 (≈ 2.43 µM) | 16 (≈ 19.4 µM) | 1.5 (≈ 1.82 µM)
CN(C)[C@@H]1C(O)=C(C(N)=O)C(=O)[C@@]2(O)C(O)=C3C(=O)c4c(O)cccc4[C@@](C)(O)[C@H]3C[C@@H]12 [TETRACYCLINE] | 1 (≈ 2.25 µM) | 32 (≈ 72 µM) | 3 (≈ 6.75 µM) | 8 (≈ 18 µM) | 32 (≈ 72 µM) | 8 (≈ 18 µM) | 12 (≈ 27 µM) | 3 (≈ 6.75 µM) | 64 (≈ 144 µM) | 1.5 (≈ 3.38 µM)
CC1(C)S[C@@H]2[C@H](NC(=O)[C@H](C(=O)O)c3ccsc3)C(=O)N2[C@H]1C(=O)O [TICARCILLIN] | 24 (≈ 62.4 µM) | > 256 | 2 (≈ 5.2 µM) | 16 (≈ 41.6 µM) | 8 (≈ 20.8 µM) | 24 (≈ 62.4 µM) | > 256 | 12 (≈ 31.2 µM) | > 256 | 6 (≈ 15.6 µM)
CN(C)c1cc(NC(=O)CNC(C)(C)C)c(O)c2c1C[C@H]1C[C@H]3[C@H](N(C)C)C(O)=C(C(N)=O)C(=O)[C@@]3(O)C(O)=C1C2=O [TIGECYCLINE] | 0.125 (≈ 0.213 µM) | 1.5 (≈ 2.56 µM) | 1.5 (≈ 2.56 µM) | 0.38 (≈ 0.649 µM) | 3 (≈ 5.12 µM) | 0.5 (≈ 0.854 µM) | 1.5 (≈ 2.56 µM) | 0.125 (≈ 0.213 µM) | 1.5 (≈ 2.56 µM) | 0.094 (≈ 0.161 µM)
NC[C@H]1O[C@H](O[C@H]2[C@H](O)[C@@H](O[C@H]3O[C@H](CO)[C@@H](O)[C@H](N)[C@H]3O)[C@H](N)C[C@@H]2N)[C@H](N)C[C@@H]1O [TOBRAMYCIN] | 2 (≈ 4.28 µM) | 12 (≈ 25.7 µM) | 16 (≈ 34.2 µM) | 1 (≈ 2.14 µM) | 4 (≈ 8.56 µM) | 2 (≈ 4.28 µM) | 96 (≈ 205 µM) | 1.5 (≈ 3.21 µM) | 64 (≈ 137 µM) | 0.75 (≈ 1.6 µM)
GENTAMICIN | 1.5 | 24 | 12 | 1.5 | 6 | 1.5 | > 256 | 1.5 | > 256 | 1
